Bioassay records: PubChem BioAssay, Broad Institute
Shown are actives, neighbours in structure and some others; about 1.3% of the full set was active somewhere.
PAX8 reporter: inhibitors of PAX8-driven TPO luciferase reporter, primary screen, RMG-I cells, single concentration; SteadyGlo, 24 h; inhibition, % at 12.6 µM; hit rate 1.2% among 360,000; AID 652154, 2013;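 active = mean replicate inhibition at least 60% with every replicate also reaching 60%; inconclusive = only one of the two criteria is met; inactive = mean below 60% and not all replicates reaching 60%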;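 note: luciferase light reporting Pax8 driven TPO promoter activity; plate controls were median of neutral control wells for no effect and mitoxantrone controls for full effect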
FN deposit inh: inhibitors of fibronectin matrix deposition, primary screen, AH1F cells, Alexa488-fibronectin fluorescence, plate reader | AH1F fibroblasts, overnight | inhibition, % at 12.6 µM | AID 743247, 2014 | hit rate 0.086% among 350,000;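 active = mean inhibition across replicates of 30% or more, regardless of how many single replicates reach that level; inconclusive = mean under 30% yet at least half of replicates reach 30%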;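 note: positive control wells lacked labelled fibronectin entirely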
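Schedule: 1 h cell adhesion before compound, then overnight fibronectin incubation; test system: AH1F fibroblast monolayer depositing Alexa488-labelled fibronectin into matrix; quantity: 10000 AH1F cells per well; probe or stimulus: fluorescent fibronectin at 24 nM final; signal: fluorescence, ex 485 nm, em 525 nm; evaluation: percent inhibition as loss of matrix-bound fibronectin fluorescence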
RAD52 anneal inh: RAD52 DNA annealing inhibitors, primary screen, biochemical, FRET, single point, set 2; DNA repair protein RAD52 homolog (Homo sapiens), P43351; recombinant RAD52 DNA annealing, FRET fluorescence; inhibition, % at 18.7 µM; hit rate 0.46% among 360,000;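 active = every replicate showing at least 50% inhibition; inconclusive = mean inhibition at least 50% but not in every replicate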
Target sequence (P43351 whole entry, looked up): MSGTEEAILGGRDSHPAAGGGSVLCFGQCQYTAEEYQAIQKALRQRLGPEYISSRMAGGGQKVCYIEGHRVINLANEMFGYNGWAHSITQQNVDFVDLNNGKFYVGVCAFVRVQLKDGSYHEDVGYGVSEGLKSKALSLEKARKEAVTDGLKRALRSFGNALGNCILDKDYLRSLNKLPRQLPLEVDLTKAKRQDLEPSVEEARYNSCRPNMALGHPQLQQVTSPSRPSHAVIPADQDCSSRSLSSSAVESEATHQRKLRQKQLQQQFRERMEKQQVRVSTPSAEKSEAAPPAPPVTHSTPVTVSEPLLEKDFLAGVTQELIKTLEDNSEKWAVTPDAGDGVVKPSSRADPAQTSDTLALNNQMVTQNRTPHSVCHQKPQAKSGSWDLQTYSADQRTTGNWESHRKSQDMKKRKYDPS
RAD54 inh: inhibitors of human RAD54 branch migration, primary screen, biochemical, fluorescence, single point | AID 602329, 2012 | hit rate 0.14% among 360,000 | DNA repair and recombination protein RAD54-like (Homo sapiens), Q92698 | inhibition, % at 10.4 µM | RAD54 Holliday junction branch migration, FAM/BHQ fluorescence;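 active = mean normalized replicate activity at least 40 and at least half of replicates scoring 40 or more; inconclusive = only one of the two criteria met; inactive = mean below 40 and under half of replicates reaching 40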;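 note: 0% = median of neutral control wells and 100% = median of positive control wells; inhibitors cause a drop in the FAM fluorescence signal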
* hit, by the source's call; i = inactive; ? = inconclusive; . = no result given; ! = not confirmed by another sample.

SMILES	PAX8 reporter	FN deposit inh	RAD52 anneal inh	RAD54 inh
COc1ccc(N2C(=O)C3CC(C)=C(C)CC3C2=O)c(OC)c1 (centres undefined)	.	-8	.	5
CN1CCN(C(=O)C[C@@H]2C[C@@H]3c4cc(NS(=O)(=O)c5ccc(F)cc5)ccc4O[C@@H]3[C@@H](CO)O2)CC1	-11	3	.	0
C/C(=N\NC(=O)c1cc(Br)ccc1O)c1cccs1	-132	4	-18	3
CCOC(=O)C1CCCN(c2oc(-c3ccc(F)cc3)nc2C#N)C1 (centres undefined)	-5	5	-13	-5
O=C(CN1CCN(c2ccccc2)CC1)Nc1nnc(-c2ccccc2)s1	-3	2	.	-19
O=C1C=C(N2CCOCC2)c2ccccc2C1=O	74*	2	-5	10
CCN1/C(=C/c2ccc3cc(C)cc(C)c3[n+]2CC)Sc2cc(C)ccc21	101*	-6	i	i
O=C(C1CCCCC1)N1CCN(S(=O)(=O)c2ccc(Cl)cc2)CC1	.	.	.	-4
Cc1ccc(C(=O)NCCCNC(=O)c2ccco2)cn1	15	-12	-16	-5
COc1ccc(-c2cc(CNc3nc4cc(-c5ccccc5C)sc4c(=O)n3C)on2)cc1	-114	.	5	14
CC(C)C(c1nnnn1C1CCCC1)N1CCCCC1 (centres undefined)	15	-3	.	-6
N#CCCN(C(=O)CCl)c1cccc(Cl)c1	1	2	-1	1
C[C@@H]1CCCCO[C@@H](CN(C)Cc2ccc(Cl)c(Cl)c2)[C@@H](C)CN([C@@H](C)CO)C(=O)c2cc(NS(=O)(=O)c3ccccc3)ccc2O1	68*	.	-2	-8
CCN(CC)c1ccc(/C=N/NC(=O)c2cccc(S(=O)(=O)Nc3ccccc3OC)c2)c(O)c1	74*	1	-39	.
O=C(Nc1nc(-c2cccs2)cs1)c1ccc([N+](=O)[O-])o1	67*	-4	5	-7
CC(=O)/C(=C/c1ccccc1)C(=O)Nc1ccccc1C	18	-11	-8	3
Cc1ccc(S(=O)(=O)N2[C@@H]3CNC[C@H]2C3c2ccc(-c3cccc(C)c3)cc2)cc1 (some centres undefined)	.	-6	51*!	.
C[C@@H]1CN([C@@H](C)CO)C(=O)c2cc(NC(=O)C3CCCCC3)ccc2O[C@@H](C)CCCCO[C@@H]1CN(C)C(=O)Nc1ccc(C(F)(F)F)cc1	-7	.	60*	0
CO[C@H]1CN(C)C(=O)c2cc(NC(=O)c3ccc(Oc4ccccc4)cc3)ccc2OC[C@H](C)NC[C@H]1C	-16	18	53*	14
C[C@@H]1CN([C@H](C)CO)C(=O)c2cc(NC(=O)Nc3ccccc3)ccc2O[C@@H](C)CCCCO[C@H]1CN(C)C(=O)Nc1ccc(C(F)(F)F)cc1	84*	4	4	.
CCOC(=O)c1ccsc1NC(=O)CCS(=O)(=O)c1ccccc1	64*	2	-20	-6
CCCNC(=O)N1[C@@H](CO)[C@H](c2ccccc2)[C@@H]1CNC(=O)c1cccc(F)c1	-6	-15	-44	4
CO[C@H]1CN(C)C(=O)c2ccc(NC(=O)Nc3cc(Cl)cc(Cl)c3)cc2OC[C@@H](C)NC[C@H]1C	7	-17	64*	15
Nc1ncn([C@H]2C[C@H](O)[C@@H](CO)O2)c(=O)n1	107*	1	-11	-5
Cc1ccccc1OCc1n(CC(=O)OC2CC(C)CCC2C(C)C)c2ccccc2[n+]1C (centres undefined)	105*	19	43	.
SMILES	PAX8 reporter	FN deposit inh	RAD52 anneal inh	RAD54 inh
COC/C=C/C1=CC2=CC(=O)C(C)(OC(=O)c3cnc4ccccc4n3)C(=O)C2=CN1C1CC1 (centres undefined)	66*	2	-9	-5
CS(=O)(=O)Nc1ccc2c(c1)[C@@H]1C[C@@H](CC(=O)NCc3ccc(Oc4ccccc4)cc3)O[C@@H](CO)[C@@H]1O2	84*	-15	-26	1
N#Cc1cccc(-c2ccc(C3[C@H]4CNC[C@@H]3N4S(=O)(=O)c3ccc(F)cc3)cc2)c1 (some centres undefined)	.	-11	28	.
OCC1OC(n2cnc3c(NCc4ccco4)ncnc32)C(O)C1O (centres undefined)	104*	5	-8	.
Cc1ccc(S(=O)(=O)N(C)C[C@H]2OCCCC[C@@H](C)Oc3ccc(NC(=O)CCCN(C)C)cc3C(=O)N([C@@H](C)CO)C[C@H]2C)cc1	3	-6	51*	23
CCN(CC)C(=O)[C@H]1C[C@H](CC(=O)NCCc2ccccn2)C(=O)N2CCc3c([nH]c4cc(CCC(=O)N(C)C)ccc34)[C@]12C	-31	3	-4	-1
O=C(C[C@H]1C[C@@H]2c3cc(NS(=O)(=O)c4ccc(F)cc4)ccc3O[C@@H]2[C@@H](CO)O1)NCc1ccc(-c2ccccc2)cc1	84*	3	2	8
O=C(C/C=N/OCc1ccc(Cl)cc1)c1cnc(-c2ccccc2)s1	.	.	.	-2
COc1cccc(CNC(=O)C[C@H]2CC[C@H](NC(=O)C3CC3)[C@@H](CO)O2)c1	10	-24	1	2
Cc1nc2ccc(N)cc2c(=O)n1Cc1ccc(Cl)cc1	.	-8	.	8
Cc1cccc(NC(=S)N/N=C2\CC(C)(C)Oc3ccc(O)cc32)c1	21	39*	-8	.
O=C(NC1CCCCC1)N1C[C@@H]2N[C@H](C1)C2c1ccc(-c2ccc(F)cc2)cc1 (some centres undefined)	105*!	-11	.	.
CC(C)[C@@H]1CC[C@@H](C)C[C@H]1OC(=O)C[n+]1cc(-c2ccc(Cl)cc2)n2c1CCCCC2	113*	-1	47	.
C[C@H](CO)N1C[C@H](C)[C@@H](CN(C)Cc2ccc(C(F)(F)F)cc2)Oc2ccc(NC(=O)Cc3ccccc3)cc2CC1=O	52	-9	10	1
CC1CCCC=CC2CC(OC(=O)CN(C)C)CC2C(O)C=CC(=O)O1 (centres undefined)	115*	15	0	.
CC(C)NCCOCCOc1ccccc1F	.	.	.	11
O=C(N/N=C/c1ccccn1)c1cc(-c2ccc(Br)cc2)nc2ccccc12	66*	22	-13	.
C[C@@H]1CN([C@H](C)CO)C(=O)c2cc(NS(=O)(=O)c3ccc(Cl)cc3)ccc2O[C@@H](C)CCCCO[C@H]1CN(C)Cc1ccc(Cl)c(Cl)c1	113*	3	-18	2
CC1(C)CC(=O)C2=C(C1)N(c1ccccc1)C(=O)CC2c1ccc(O)cc1 (centres undefined)	23	3	2	.
COC(=O)c1c(N)sc(C(=O)NCCc2ccccc2)c1C	65*	1	9	-4
O=C(/C=C/c1ccc([N+](=O)[O-])cc1)N1CCN(Cc2ccccc2)CC1	36	1	-11	0
